Data set [1] can be described thus: Lipid solubility measured as chloroform-water partition coefficient. It is filed as physicochemical. The essentials:
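Partition between chloroform and 10 mM phosphate buffer pH 7.5 (1:1 volume); drug at 1 mg/mL initially in aqueous phase, shaken 20 min at 20 °C, centrifuged, both phases quantified by HPLC. HCl salts used.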

Data set [2] relates to Rattus norvegicus. As to the kind of experiment: Concentration 5c detected in blood of rat 1 hr after an oral dose of 200 mg/kg of the compound. It is filed as ADME, organism-based. The arrangement: dose 200 mg/kg, route oral. The conditions noted are these: in vivo. The essentials: (§1)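 Male Wistar rats (120–160 g, 5–7 per group) fasted 24 h, then given 200 mg/kg orally as the HCl salt in a glycerin/HCO-60 formulation (drug/glycerin/HCO-60 1/12/0.05 by weight) in aqueous solution. At 1 or 3 h, jugular blood was citrated and plasma was ethanol-deproteinized, then analysed by reverse-phase HPLC at 254 nm. Values were recovery-corrected from blood spiked at 50 μg/mL and are means of 6–7 rats.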

The subject of data set [3] is Rattus norvegicus. Nature of the data set: Concentration 5c detected in blood of rat 3 hr after an oral dose of 200 mg/kg of the compound. In kind it is ADME, organism-based. The arrangement: dose 200 mg/kg, route oral. The note with it: in vivo. Summed up: as §1
Data set [4] has as its system Rattus norvegicus. As to the kind of experiment: Concentration 6c detected in blood of rat 1 hr after an oral dose of 200 mg/kg of the compound. It is filed as ADME, organism-based. The arrangement: dose 200 mg/kg, route oral. The note with it: in vivo. The essentials: as §1
Data set [5] deals with Rattus norvegicus. As to the kind of experiment: Concentration 6c detected in blood of rat 3 hr after an oral dose of 200 mg/kg of the compound. It is filed as ADME, organism-based. The arrangement: dose 200 mg/kg, route oral. The note with it: in vivo. The essentials: as §1
The nature of data set [6]: Solubility in water, tested as a HCl salt. In kind it is physicochemical. The conditions noted are these: read-out: S. Summed up:
(§2)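 HCl salts suspended in excess in water or 10 mM phosphate buffer pH 7.5, sonicated 10 min at 20 °C to saturation, centrifuged; supernatant quantified by HPLC.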

Data set [7] deals with Rattus norvegicus. As to the kind of experiment: % recovery of the compound, compound 1 and compound 6a from whole blood of 7 wistar rats after an oral dose of the compound. In kind it is ADME, organism-based. The note with it: in vivo.
Data set [8] deals with Cavia porcellus. As to the kind of experiment: Antiinflammatory activity evaluated as Minimum effective oral dose that inhibits dextran UV erythema in guinea pig. In kind it is functional.
Data set [9] concerns Rattus norvegicus. Nature of the data set: Antiinflammatory activity evaluated as Minimum effective oral dose that inhibits bradykinin paw edema in rat. In kind it is functional.
Data set [10] concerns Rattus norvegicus. As to the kind of experiment: Antiinflammatory activity evaluated as Minimum effective oral dose that inhibits carrageenan paw edema in rat. In kind it is functional. In general terms: The carrageenan paw model is a standard test of acute inflammation.
Data set [11] deals with Rattus norvegicus. As to the kind of experiment: Antiinflammatory activity evaluated as Minimum effective oral dose that inhibits dextran paw edema in rat. It is filed as functional.
The test system of data set [12] is Rattus norvegicus. Nature of the data set: Antiinflammatory activity evaluated as Minimum effective oral dose that inhibits adjuvant arthritis in rats. In kind it is functional. Summed up: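 Adjuvant arthritis: male Sprague-Dawley rats (180–200 g), 8–10 per group, injected in right hind paw with Mycobacterium butyricum powder in corn oil (0.6 mg/0.1 mL). Oral dosing started 1 h after adjuvant, then daily for 18 days; observed 28 days. Minimum effective dose recorded.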

Data set [13] in a line: Acute toxicity evaluated as oral lethal dose in rat. It is filed as organism-based. The note with it: in vivo. Summed up: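 Oral dosing of male Wistar rats (120-140 g), given as HCl salt; LD50 derived from mortality over 7 days.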
The subject of data set [14] is Rattus norvegicus. As to the kind of experiment: Gastroprotective activity as % protection against stress ulcers in 5 rats after an intraperitoneal dose of 12.5 mg/kg. In kind it is functional. Summed up:
(§3)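 Stress ulcer by restraint and water immersion: male Wistar rats (160–180 g), fasted 24 h, given test compound po or ip as HCl salt in aqueous glycerin/HCO-60 formulation (1/12/0.05 by weight). Vehicle-only controls. After 1 h, restrained in net cage and immersed in 21 °C water for 6 h. Percent ulcer inhibition calculated; five rats per dose.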

Data set [15] has as its system Rattus norvegicus. As to the kind of experiment: Gastroprotective activity as % protection against stress ulcers in 5 rats after an intraperitoneal dose of 25 mg/kg. It is filed as functional. The essentials:
as §3

The test system of data set [16] is Rattus norvegicus. Nature of the data set: Gastroprotective activity as % protection against stress ulcers in 5 rats after an intraperitoneal dose of 50 mg/kg. It is filed as functional. The essentials:
as §3

Data set [17] deals with Rattus norvegicus. As to the kind of experiment: Gastroprotective activity as % protection against stress ulcers in 5 rats after an oral dose of 100 mg/kg. In kind it is functional. Summed up:
as §3

In data set [18] the test system is Rattus norvegicus. As to the kind of experiment: Gastroprotective activity as % protection against stress ulcers in 5 rats after an oral dose of 12.5 mg/kg. It is filed as functional. The essentials:
as §3

The subject of data set [19] is Rattus norvegicus. As to the kind of experiment: Gastroprotective activity as % protection against stress ulcers in 5 rats after an oral dose of 25 mg/kg. In kind it is functional. The essentials:
as §3

For data set [20], the system named is Rattus norvegicus. Nature of the data set: Gastroprotective activity as % protection against stress ulcers in 5 rats after an oral dose of 50 mg/kg. In kind it is functional. The essentials: as §3
The nature of data set [21]: Solubility in phosphate buffer, tested as a HCl salt. It is filed as physicochemical. Summed up: as §2
Data set [22] has as its system Rattus norvegicus. As to the kind of experiment: Concentration 6d detected in blood of rat 3 hr after an oral dose of 200 mg/kg of the compound. The note with it: in vivo. The arrangement: dose 200 mg/kg, route oral. It is filed as ADME, organism-based. Summed up:
(§4)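 Male Wistar rats (120–160 g), 5–7 per group, fasted 24 h, given 200 mg/kg orally as aqueous HCl salt formulation (drug/glycerin/HCO-60 1/12/0.05 by weight). Jugular blood taken under ether at 1 or 3 h into citric acid; plasma deproteinized with ethanol (acetone for 5d) and analysed by C18 HPLC at 254 nm. Values recovery-corrected, mean of 6–7 rats.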

Data set [23] has as its system Rattus norvegicus. Nature of the data set: Concentration 1 detected in blood of rat 3 hr after an oral dose of 200 mg/kg; ND is Not Detected. It is filed as ADME, organism-based. The arrangement: dose 200 mg/kg, route oral. The note with it: in vivo. Summed up:
as §4

Data set [24] deals with Rattus norvegicus. Nature of the data set: Concentration 5d detected in blood of rat 1 hr after an oral dose of 200 mg/kg of the compound. It is filed as ADME, organism-based. The arrangement: dose 200 mg/kg, route oral. The note with it: in vivo. Summed up: as §4
The subject of data set [25] is Rattus norvegicus. As to the kind of experiment: Concentration 5d detected in blood of rat 3 hr after an oral dose of 200 mg/kg of the compound. It is filed as ADME, organism-based. The arrangement: dose 200 mg/kg, route oral. The conditions noted are these: in vivo. The essentials:
as §4

Data set [26] deals with Rattus norvegicus. As to the kind of experiment: Concentration 6d detected in blood of rat 1 hr after an oral dose of 200 mg/kg of the compound. It is filed as ADME, organism-based. The arrangement: dose 200 mg/kg, route oral. The conditions noted are these: in vivo. The essentials: as §4
Data set [27] is described as follows: Concentration detected in blood of rat 1 hr after an oral dose of 200 mg/kg. It is filed as ADME, organism-based. The arrangement: dose 200 mg/kg, route oral. Summed up:
as §4

The nature of data set [28]: Concentration detected in blood of rat 3 hr after an oral dose of 200 mg/kg of the compound. In kind it is ADME, organism-based. The arrangement: dose 200 mg/kg, route oral. The essentials:
as §4

Data set [29] deals with Rattus norvegicus. Nature of the data set: % recovery 1 from whole blood of 7 wistar rats after an oral dose of the compound. In kind it is ADME, organism-based. The conditions noted are these: in vivo.
In data set [30] the test system is Rattus norvegicus. As to the kind of experiment: Concentration 6e detected in blood of rat 1 hr after an oral dose of 200 mg/kg of the compound. It is filed as ADME, organism-based. The arrangement: dose 200 mg/kg, route oral. The note with it: in vivo. Summed up: as §4
The subject of data set [31] is Rattus norvegicus. Nature of the data set: Concentration 6e detected in blood of rat 3 hr after an oral dose of 200 mg/kg of the compound. It is filed as ADME, organism-based. The arrangement: dose 200 mg/kg, route oral. The conditions noted are these: in vivo. Summed up:
as §4

Data set [32] deals with Rattus norvegicus. As to the kind of experiment: Concentration 1 detected in blood of rat 1 hr after an oral dose of 200 mg/kg; ND is Not Detected. It is filed as ADME, organism-based. The arrangement: dose 200 mg/kg, route oral. The note with it: in vivo. The essentials: as §4
Data set [33] concerns Rattus norvegicus. As to the kind of experiment: Concentration 5e detected in blood of rat 1 hr after an oral dose of 200 mg/kg of the compound. It is filed as ADME, organism-based. The conditions noted are these: in vivo. The arrangement: dose 200 mg/kg, route oral. The essentials:
as §4

For data set [34], the system named is Rattus norvegicus. Nature of the data set: Concentration 5e detected in blood of rat 3 hr after an oral dose of 200 mg/kg of the compound. It is filed as ADME, organism-based. The arrangement: dose 200 mg/kg, route oral. The conditions noted are these: in vivo. Summed up: as §4

Each structure is given as a SMILES string.

With `Cn1cnc2c1c(=O)[nH]c(=O)n2C` [THEOBROMINE], in data set [1], the P was determined as 0.1.

Regarding `CNCC(=O)O` [SARCOSINE], in data set [1], the P was less than 0.03.

The ED50 is the dose that gives a 50% effect, or the effect in half of the subjects. Higher therefore signals a need for a large dose. A word on the LD50: it is the dose at which mortality reaches 50%. With `CCCNC1CC(=O)OC1C(O)C(=O)NC(CC(C)C)C1Cc2cccc(O)c2C(=O)O1` (configuration not stated), the Concentration in data set [2] was found to be 14200 ng/mL; in [3], 3400 ng/mL; in [4] it was 6400 ng/mL; in data set [5], 3400 ng/mL. Besides, the figures for the solubility in data set [6] and in data set [21] were greater than 100000 µg/mL and 1600 µg/mL, respectively. This compound registered a P in data set [1] of 260. The Recovery in [7] is listed as 40%. Further, the ED50 in data set [8] stood at 12 mg/kg; in data set [9], 69 mg/kg; in data set [10], 124 mg/kg; in data set [11], 43 mg/kg. In [12], the EDmin worked out at 15 mg/kg. In addition, in data set [13], the LD50 came to 1080 mg/kg. Besides, the Protection in data set [14] worked out at 44%; in data set [15] it was 66%; in data set [16], 89%; in data set [17], 100%; in [18] it was 17%; in [19], 78%. This compound yielded a Protection in [20] of 94%.

As for `CCCCNC1CC(=O)OC1C(O)C(=O)NC(CC(C)C)C1Cc2cccc(O)c2C(=O)O1` (configuration not stated), the Concentration in data set [22] was 1800 ng/mL; in data set [23], “Not detected”; in [24] it was 2300 ng/mL; in data set [25], 2300 ng/mL; in data set [26], 2000 ng/mL. Further, the solubility is 100000 µg/mL in data set [6] and 370 µg/mL in data set [21]. Further, in [1], the P amounted to 1700. This compound returned a Recovery in data set [7] of 30%. For the same compound, the Protection worked out at 44% in [15]; 89% in data set [16]; 89% in data set [17]; 17% in data set [18]; 33% in data set [19]; 66% in data set [20].

As to `CC(C)C[C@H](NC(=O)C(O)C1OC(=O)CC1N)[C@@H]1Cc2cccc(O)c2C(=O)O1.Cl` (some centres not stated), in [27], the concentration at 1 h came to 800 ng/mL. The concentration at 3 h in data set [28] worked out at 600 ng/mL. Moreover, in data set [29], the Recovery is 50%. For the same compound, the Protection in [14] is on record as 66%; in data set [15] it was 83%; in data set [16] it was 83%; in data set [17], 78%; in data set [19], 44%; in data set [20], 66%.

As for `CCCCCNC1CC(=O)OC1C(O)C(=O)NC(CC(C)C)C1Cc2cccc(O)c2C(=O)O1` (configuration not stated), the Concentration in data set [30] was 800 ng/mL; in data set [31] it was 600 ng/mL; in [32], “Not detected”; in [23], “Not detected”; in data set [33], 1200 ng/mL; in data set [34], 800 ng/mL. The solubility in data set [6] stood at 7300 µg/mL; in data set [21], 330 µg/mL. Also, the P in data set [1] is 1900. The compound further registered a Recovery in data set [7] of 50%. Moreover, the Protection is listed as 56% in data set [15]; 44% in data set [16]; 56% in data set [17]; 44% in data set [19]; 33% in data set [20].

Source of the values: ChEMBL document CHEMBL1123133, “1H-2-Benzopyran-1-one derivatives, microbial products with pharmacological activity. Conversion into orally active derivatives with antiinflammatory and antiulcer activities” (J Med Chem, 1985).
